Laboratory results taken from ChEMBL document CHEMBL5500386, “Design, synthesis and bioactivity evaluation of 4-hydroxycoumarin derivatives as potential anti-inflammatory agents against acute lung injury and colitis” (Eur J Med Chem, 2024).

Columns and labels:
J774.A1 = assay: Antiinflammatory activity in LPS-induced mouse J774.a1 cells assessed as inhibition of IL-6 production by measuring fold change at 10 uM pretreated for 2 hrs followed by LPS stimulation and measured after 30 mins by ELISA relative to 4-hydroxycoumarin; type: functional; details: time 2.5 hrs
[1] = Acute toxicity in male ICR mouse assessed as histopathological changes in lung at 500 to 1000 mg/kg, po administered daily for 10 days by H and E staining based analysis; type: organism-based; details: in vivo, 240 h, dose 500-1000 mg/kg, time 10 day
Method in brief: (§1)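 Male ICR mice (8 weeks, 30 g ± 2 g), acclimatised 1 week, randomised into 1000 mg/kg, 500 mg/kg and untreated control groups (n = 24 total). Dosed by daily gavage, compound dissolved in 0.5 % DMSO then added to normal saline. Body weight and behaviour recorded daily. Euthanised after 10 days; heart, liver, spleen, lung and kidney examined by H&E staining.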

[2] = Acute toxicity in male ICR mouse assessed as fatality at 500 to 1000 mg/kg, po administered daily for 10 days and measured daily; type: organism-based; details: in vivo, 240 h, dose 500-1000 mg/kg, time 10 day; method in brief: as §1

With `CC(=O)N1CCN(CCOc2cc(=O)oc3ccccc23)CC1` the “fold change (FC)” value (J774.A1) was 3, the Activity [1] was “Non-Toxic” and the Activity [2] was “Non-Toxic”.
